# Reference: PMC9532784 (Food Chemistry: X, 2022)
# System: PDE4
# Assay: In vitro PDE4-inhibitory assay
# Format: biochemical
# Settings: ratio of IC50 values
# Method in brief: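 Fluorescence-polarization kit. Test compound diluted in assay buffer containing 10 % DMSO (dilution solvent, not final), then added to reactions with PDE4 and 200 nM FAM-cAMP for 1 h at room temperature. Binding agent (1:99 in diluent) added for 30 min at RT with slow shaking; FP read at ex 485/em 528 nm. Triplicate per concentration; % activity = (FP−FPb)/(FPt−FPb)×100. IC50 from dose-response fit; ratios taken between IC50s.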
structure (smiles),measurement,setting,value
C[C@@H]1O[C@@H](O[C@H]2C(=O)c3c(O)cc(O)cc3O[C@@H]2c2ccc(O)c(O)c2)[C@H](O)[C@H](O)[C@H]1O [Astilbin],fold higher PDE4 inhibitory effect than isoastilbin,versus isoastilbin,8.9 fold
same,fold higher PDE4 inhibitory effect than neoastilbin,versus neoastilbin,2.9 fold
